Our source for the Activity and CC50 values is ChEMBL document CHEMBL1139327, “Synthesis and biological properties of Pachastrissamine (jaspine B) and diastereoisomeric jaspines” (2009).

Assay [1] concerns A549. The experiment in a line: Cytotoxicity against human A549 cells assessed as PI positive cells after 24 hrs by flow cytometry. It is filed as functional, cell-based. The method, boiled down:
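A549 cells exposed 24 h to a range of compound concentrations, harvested by brief trypsinization, double-stained with Alexa Fluor 488 annexin V and propidium iodide, analysed by flow cytometry; percentage of cells positive for annexin V, PI or both scored against untreated control.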

Assay [2] has as its system A549. Nature of the assay: Cytotoxicity against human A549 cells after 24 hrs by MTT assay in presence of 3-methyladenine. It is filed as functional. The method, boiled down: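 A549 (HAM F12/glutamine, 10% FBS, 37 °C, 5% CO2) pretreated 2 weeks with 10 mM 3-MA in flask, medium changed every 2 days. Then 10^5 cells/well seeded in medium with 3-MA plus compounds at 0.02–400 μM final (ethanol vehicle, 0.1%), 24 h. Viability by MTT, LD50 derived. Means SD, three independent experiments, triplicates.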
For orientation: Formazan colour is commonly taken as a measure of viable cells.

Assay [3] relates to A549. The experiment in a line: Cytotoxicity against human A549 cells after 24 hrs by MTT assay. It is filed as functional. The conditions noted are these: A549, 24 h, read-out: LD50 (the source's name). The method, boiled down: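 Human alveolar epithelial A549 cells (ATCC) grown in HAM F12 with glutamine plus 10% FBS at 37 °C, 5% CO2. Seeded at 10^5 cells/well; after 24 h, medium renewed and compounds (ethanol stocks; vehicle control 0.1% ethanol) added to final 0.02–400 µM for 24 h. Viable cells by MTT; LD50 from concentration–response; means of three independent experiments with triplicates.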

Assay [4] deals with A549. Nature of the assay: Induction of 3-methyladenine-inhibited autophagy in human A549 cells assessed as increase in ceramide levels.
In assay [5] the test system is A549. The experiment in a line: Cytotoxicity against human A549 cells after 24 hrs by MTT assay in absence of 3-methyladenine. The class given is functional. The method, boiled down:
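A549 (ATCC) grown in HAM F12 with glutamine + 10% FBS, 37 °C, 5% CO2. Seeded 10^5 cells/well, medium renewed after 24 h, then exposed 24 h to 0.02–400 μM final (ethanol stock; 0.1% ethanol vehicle control). Viable cells by MTT; LD50 taken from curves. Means SD, three independent experiments in triplicate.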

The structures appear in SMILES notation. Calls of active or inactive are those of the source. The calls are words filed in the database; no cut-off is given here.

For the compound `CCCCCCCCCCCCCC[C@H]1OC[C@H](N)[C@H]1O`, in the assay with A549 [1], the Activity result was “Dose-dependent effect”. The result in the assay on A549 [2] was inactive. Also, in the assay on A549 [3], the CC50 is 2500 nM.
The matching figures for `CCCCCCCCCCCCCC[C@@H]1OC[C@H](N)[C@H]1O`: “Dose-dependent effect”, “inactive” and 1500 nM.
On to `CCCCCCCCCCCCCC[C@@H]1OC[C@H](N)[C@@H]1O` [PACHASTRISSAMINE], for which the Activity entry in the assay on A549 [4] and in the assay on A549 [1] was “Dose-dependent effect” in each case. For the same compound, the result in the assay on A549 [2] was inactive. Moreover, in the assay on A549 [3], the CC50 was found to be 130 nM.
`CCCCCCCCCCCCCC[C@H]1OC[C@H](N)[C@@H]1O` [2-EPI JASPINE B]: the Activity result with A549 [1] is “Dose-dependent effect”. Moreover, the outcome in the assay on A549 [2] was inactive. Besides, in the assay with A549 [3], the CC50 turned out to be 1250 nM.
For `CCCCCCCCCCCCCC[C@H](O)[C@@H](O)[C@@H](N)CO`, the results for the Activity with A549 [2] and in the assay on A549 [5] were 29.4 µM and 28.2 µM, respectively.
